# How the values were obtained:
# Type in all cases: functional
# Trichophyton rubrum = assay: Antifungal activity against Trichophyton rubrum by micro-broth dilution method
# Outline: (§1)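 MIC80 by broth microdilution in 96-well format following NCCLS. Compounds were dissolved in DMSO, serially diluted in growth medium, inoculated and incubated at 35 °C. The endpoint was the first well with about 80% growth reduction versus the drug-free well. Values are means of three replicate tests.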
# Candida albicans [1] = assay: Antifungal activity against Candida albicans Y0109 after 24 hrs by micro-broth dilution method; conditions: Y0109, 24 h
# Outline: (§2)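 Broth microdilution per NCCLS on Candida albicans. Compounds were dissolved in DMSO, serially diluted in growth medium, inoculated and incubated at 35 °C. Growth was read at 24 h, and MIC80 was taken as the first well with about 80% growth reduction relative to the drug-free control. Values are the mean of three replicates.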
# Candida parapsilosis = assay: Antifungal activity against Candida parapsilosis by micro-broth dilution method; conditions: Lodderomyces parapsilosis; outline: as §1
# Candida tropicalis = assay: Antifungal activity against Candida tropicalis by micro-broth dilution method; outline: as §1
# Candida albicans [2] = assay: Antifungal activity against Candida albicans SC5314 after 24 hrs by micro-broth dilution method; conditions: SC5314, 24 h; outline: as §2
# Kluyveromyces marxianus = assay: Antifungal activity against Candida kefyr by micro-broth dilution method; outline: as §1
# Aspergillus fumigatus = assay: Antifungal activity against Aspergillus fumigatus by micro-broth dilution method; outline: as §1
# Cryptococcus neoformans = assay: Antifungal activity against Cryptococcus neoformans after 72 hrs by micro-broth dilution method
# Outline: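 Cryptococcus neoformans tested by NCCLS micro-broth dilution. Compounds were dissolved in DMSO, serially diluted in medium, inoculated and incubated at 35 °C. MIC80 was read at 72 h as the first well showing approximately 80% growth reduction compared with the drug-free well. Values are the mean of three replicate tests.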
smiles,measurement,setting,value
CCCCCn1cc(CN(CC(O)(Cn2cncn2)c2ccc(F)cc2F)C2CC2)nn1 (centres undefined),MIC,Trichophyton rubrum,< 0.125 µg/mL
same,MIC,Candida albicans [1],0.0625 µg/mL
same,MIC,Candida parapsilosis,0.5 µg/mL
same,MIC,Candida tropicalis,0.25 µg/mL
same,MIC,Candida albicans [2],< 0.125 µg/mL
same,MIC,Kluyveromyces marxianus,0.25 µg/mL
same,MIC,Aspergillus fumigatus,> 64 µg/mL
same,MIC,Cryptococcus neoformans,32 µg/mL
OC(CN(Cc1cn(C2CCCCC2)nn1)C1CC1)(Cn1cncn1)c1ccc(F)cc1F (centres undefined),MIC,Trichophyton rubrum,2 µg/mL
same,MIC,Candida albicans [1],0.0625 µg/mL
same,MIC,Candida parapsilosis,1 µg/mL
same,MIC,Candida tropicalis,1 µg/mL
same,MIC,Candida albicans [2],4 µg/mL
same,MIC,Kluyveromyces marxianus,0.25 µg/mL
same,MIC,Aspergillus fumigatus,32 µg/mL
same,MIC,Cryptococcus neoformans,2 µg/mL
Cc1ccc(Cn2cc(CN(CC(O)(Cn3cncn3)c3ccc(F)cc3F)C3CC3)nn2)cc1 (centres undefined),MIC,Trichophyton rubrum,< 0.125 µg/mL
same,MIC,Candida albicans [1],0.0156 µg/mL
same,MIC,Candida parapsilosis,< 0.125 µg/mL
same,MIC,Candida tropicalis,< 0.125 µg/mL
same,MIC,Candida albicans [2],< 0.125 µg/mL
same,MIC,Kluyveromyces marxianus,0.0156 µg/mL
same,MIC,Aspergillus fumigatus,64 µg/mL
same,MIC,Cryptococcus neoformans,1 µg/mL
O=[N+]([O-])c1ccccc1Cn1cc(CN(CC(O)(Cn2cncn2)c2ccc(F)cc2F)C2CC2)nn1 (centres undefined),MIC,Trichophyton rubrum,4 µg/mL
same,MIC,Candida albicans [1],0.0625 µg/mL
same,MIC,Candida parapsilosis,4 µg/mL
same,MIC,Candida tropicalis,4 µg/mL
same,MIC,Candida albicans [2],16 µg/mL
same,MIC,Kluyveromyces marxianus,0.0625 µg/mL
same,MIC,Aspergillus fumigatus,> 64 µg/mL
same,MIC,Cryptococcus neoformans,64 µg/mL
O=[N+]([O-])c1cccc(Cn2cc(CN(CC(O)(Cn3cncn3)c3ccc(F)cc3F)C3CC3)nn2)c1 (centres undefined),MIC,Trichophyton rubrum,0.25 µg/mL
same,MIC,Candida albicans [1],0.0625 µg/mL
same,MIC,Candida parapsilosis,8 µg/mL
same,MIC,Candida tropicalis,4 µg/mL
same,MIC,Candida albicans [2],4 µg/mL
same,MIC,Kluyveromyces marxianus,0.0156 µg/mL
same,MIC,Aspergillus fumigatus,> 64 µg/mL
same,MIC,Cryptococcus neoformans,64 µg/mL
O=[N+]([O-])c1ccc(Cn2cc(CN(CC(O)(Cn3cncn3)c3ccc(F)cc3F)C3CC3)nn2)cc1 (centres undefined),MIC,Trichophyton rubrum,0.5 µg/mL
same,MIC,Candida albicans [1],0.25 µg/mL
same,MIC,Candida parapsilosis,1 µg/mL
same,MIC,Candida tropicalis,0.25 µg/mL
same,MIC,Candida albicans [2],< 0.125 µg/mL
same,MIC,Kluyveromyces marxianus,0.0039 µg/mL
same,MIC,Aspergillus fumigatus,> 64 µg/mL
same,MIC,Cryptococcus neoformans,16 µg/mL
N#Cc1ccccc1Cn1cc(CN(CC(O)(Cn2cncn2)c2ccc(F)cc2F)C2CC2)nn1 (centres undefined),MIC,Trichophyton rubrum,2 µg/mL
same,MIC,Candida albicans [1],16 µg/mL
same,MIC,Candida parapsilosis,2 µg/mL
same,MIC,Candida tropicalis,1 µg/mL
same,MIC,Candida albicans [2],0.25 µg/mL
same,MIC,Kluyveromyces marxianus,1 µg/mL
same,MIC,Aspergillus fumigatus,> 64 µg/mL
same,MIC,Cryptococcus neoformans,64 µg/mL
N#Cc1cccc(Cn2cc(CN(CC(O)(Cn3cncn3)c3ccc(F)cc3F)C3CC3)nn2)c1 (centres undefined),MIC,Trichophyton rubrum,4 µg/mL
same,MIC,Candida albicans [1],4 µg/mL
same,MIC,Candida parapsilosis,4 µg/mL
same,MIC,Candida tropicalis,1 µg/mL
same,MIC,Candida albicans [2],4 µg/mL
same,MIC,Kluyveromyces marxianus,1 µg/mL
same,MIC,Aspergillus fumigatus,> 64 µg/mL
same,MIC,Cryptococcus neoformans,64 µg/mL
N#Cc1ccc(Cn2cc(CN(CC(O)(Cn3cncn3)c3ccc(F)cc3F)C3CC3)nn2)cc1 (centres undefined),MIC,Trichophyton rubrum,4 µg/mL
same,MIC,Candida albicans [1],0.0625 µg/mL
same,MIC,Candida parapsilosis,4 µg/mL
same,MIC,Candida tropicalis,4 µg/mL
same,MIC,Candida albicans [2],1 µg/mL
same,MIC,Kluyveromyces marxianus,1 µg/mL
same,MIC,Aspergillus fumigatus,> 64 µg/mL
same,MIC,Cryptococcus neoformans,64 µg/mL
OC(CN(Cc1cn(Cc2c(Cl)cccc2Cl)nn1)C1CC1)(Cn1cncn1)c1ccc(F)cc1F (centres undefined),MIC,Trichophyton rubrum,1 µg/mL
same,MIC,Candida albicans [1],0.0625 µg/mL
same,MIC,Candida parapsilosis,4 µg/mL
same,MIC,Candida tropicalis,4 µg/mL
same,MIC,Candida albicans [2],4 µg/mL
same,MIC,Kluyveromyces marxianus,0.25 µg/mL
same,MIC,Aspergillus fumigatus,> 64 µg/mL
same,MIC,Cryptococcus neoformans,64 µg/mL
CCc1ccc(Cn2cc(CN(CC(O)(Cn3cncn3)c3ccc(F)cc3F)C3CC3)nn2)cc1 (centres undefined),MIC,Trichophyton rubrum,2 µg/mL
same,MIC,Candida albicans [1],0.25 µg/mL
same,MIC,Candida parapsilosis,4 µg/mL
same,MIC,Candida tropicalis,2 µg/mL
same,MIC,Candida albicans [2],4 µg/mL
same,MIC,Kluyveromyces marxianus,0.25 µg/mL
same,MIC,Aspergillus fumigatus,> 64 µg/mL
same,MIC,Cryptococcus neoformans,1 µg/mL
CC(C)(C)c1ccc(Cn2cc(CN(CC(O)(Cn3cncn3)c3ccc(F)cc3F)C3CC3)nn2)cc1 (centres undefined),MIC,Trichophyton rubrum,4 µg/mL
same,MIC,Candida albicans [1],< 0.125 µg/mL
same,MIC,Candida parapsilosis,0.25 µg/mL
same,MIC,Candida tropicalis,16 µg/mL
same,MIC,Candida albicans [2],0.0625 µg/mL
same,MIC,Kluyveromyces marxianus,1 µg/mL
same,MIC,Aspergillus fumigatus,> 64 µg/mL
same,MIC,Cryptococcus neoformans,4 µg/mL
C[C@@H]1[C@H](O)[C@@H](C)/C=C/C=C/C=C/C=C/C=C/C=C/C=C/[C@H](O[C@@H]2O[C@H](C)[C@@H](O)[C@H](N)[C@@H]2O)C[C@@H]2O[C@](O)(C[C@@H](O)C[C@@H](O)[C@H](O)CC[C@@H](O)C[C@@H](O)CC(=O)O[C@H]1C)C[C@H](O)[C@H]2C(=O)O [AMPHOTERICIN B],MIC,Trichophyton rubrum,1 µg/mL
same,MIC,Candida albicans [1],4 µg/mL
same,MIC,Candida parapsilosis,0.125 µg/mL
same,MIC,Candida tropicalis,0.25 µg/mL
same,MIC,Candida albicans [2],8 µg/mL
same,MIC,Kluyveromyces marxianus,0.25 µg/mL
same,MIC,Aspergillus fumigatus,32 µg/mL
same,MIC,Cryptococcus neoformans,4 µg/mL
OC(Cn1cncn1)(Cn1cncn1)c1ccc(F)cc1F [FLUCONAZOLE],MIC,Trichophyton rubrum,< 0.125 µg/mL
same,MIC,Candida albicans [1],0.5 µg/mL
same,MIC,Candida parapsilosis,2 µg/mL
same,MIC,Candida tropicalis,< 0.125 µg/mL
same,MIC,Candida albicans [2],0.5 µg/mL
same,MIC,Kluyveromyces marxianus,1 µg/mL
same,MIC,Aspergillus fumigatus,> 64 µg/mL
same,MIC,Cryptococcus neoformans,8 µg/mL
CCC(C)n1ncn(-c2ccc(N3CCN(c4ccc(OCC5COC(Cn6cncn6)(c6ccc(Cl)cc6Cl)O5)cc4)CC3)cc2)c1=O (centres undefined) [ITRACONAZOLE],MIC,Trichophyton rubrum,0.0625 µg/mL
same,MIC,Candida albicans [1],0.0625 µg/mL
same,MIC,Candida parapsilosis,0.0625 µg/mL
same,MIC,Candida tropicalis,< 0.0625 µg/mL
same,MIC,Candida albicans [2],< 0.0625 µg/mL
same,MIC,Kluyveromyces marxianus,0.0625 µg/mL
same,MIC,Aspergillus fumigatus,2 µg/mL
same,MIC,Cryptococcus neoformans,0.125 µg/mL
CC(=O)N1CCN(c2ccc(OCC3COC(Cn4ccnc4)(c4ccc(Cl)cc4Cl)O3)cc2)CC1 (centres undefined) [KETOCONAZOLE],MIC,Trichophyton rubrum,< 0.125 µg/mL
same,MIC,Candida albicans [1],< 0.125 µg/mL
same,MIC,Candida parapsilosis,< 0.125 µg/mL
same,MIC,Candida tropicalis,< 0.125 µg/mL
same,MIC,Candida albicans [2],< 0.125 µg/mL
same,MIC,Kluyveromyces marxianus,0.0625 µg/mL
same,MIC,Aspergillus fumigatus,0.125 µg/mL
same,MIC,Cryptococcus neoformans,0.5 µg/mL
CN(C/C=C/C#CC(C)(C)C)Cc1cccc2ccccc12 [TERBINAFINE],MIC,Trichophyton rubrum,< 0.125 µg/mL
same,MIC,Candida albicans [1],2 µg/mL
same,MIC,Candida parapsilosis,< 0.125 µg/mL
same,MIC,Candida tropicalis,< 0.125 µg/mL
same,MIC,Candida albicans [2],16 µg/mL
same,MIC,Kluyveromyces marxianus,0.0625 µg/mL
same,MIC,Aspergillus fumigatus,0.25 µg/mL
same,MIC,Cryptococcus neoformans,8 µg/mL
C[C@@H](c1ncncc1F)[C@](O)(Cn1cncn1)c1ccc(F)cc1F [VORICONAZOLE],MIC,Trichophyton rubrum,0.25 µg/mL
same,MIC,Candida albicans [1],< 0.125 µg/mL
same,MIC,Candida parapsilosis,< 0.125 µg/mL
same,MIC,Candida tropicalis,< 0.125 µg/mL
same,MIC,Candida albicans [2],32 µg/mL
same,MIC,Kluyveromyces marxianus,0.0039 µg/mL
same,MIC,Aspergillus fumigatus,< 0.125 µg/mL
same,MIC,Cryptococcus neoformans,< 0.125 µg/mL

# From ChEMBL document CHEMBL1250476, “Synthesis and antifungal evaluation of novel triazole derivatives as inhibitors of cytochrome P450 14alpha-demethylase” (2010)
